Screening data from PubChem BioAssay.
Most compounds without a hit are left out; they make up all but 5.5% or so of the library.
STAT1 blocker = STAT1 signaling inhibition | NIH 3T3 STAT1-luciferase reporter, IFN-gamma, luminescence | inhibition, % at 5.5 µM | 200,000 tested, 0.35% active;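 active means inhibition above a set limit, the mean inhibition across all tested compounds plus 3 SD, cut at about 34% in these data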;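 further: 0% = IFN-gamma with DMSO and 100% = IFN-gamma with 300 µM nifuroxazide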
STAT3 act = STAT3 signaling activation. U3A cells, IL-6 STAT3-luciferase reporter, luminescence; 100% = signal with IL-6 EC80 alone. activation (% of control), % at 5.6 µM. 190,000 tested, 0.91% active. AID 871;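 active means activation above the screen-wide mean of compound activation plus 3 SD, cut at about 130% in these data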;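 further: 0% = background luminescence of wells with medium and substrate only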
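Material: STAT3-luciferase reporter U3A cells; Probe or stimulus: IL-6 (33 ng/mL); Incubation: compound pre-incubation 1 h before IL-6, then 6 h stimulation at 37 °C; Technique: luminescence from STAT3-driven luciferase reporter; Evaluation: % activation versus median of IL-6-stimulated wells; Controls: IL-6-only high control.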
STAT1 act = STAT1 signaling activation. NIH 3T3 STAT1-luciferase reporter, IFN-gamma, luminescence; 100% = IFN-gamma alone, no compound. activation (% of control), % at 5.5 µM. 200,000 tested, 2.6% active. AID 932;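 active means activation above the screen-wide mean activation plus 3 SD, cut at about 130% in these data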;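 further: raw ratio to IFN-gamma control signal so 100% means no change and 0% no light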
STAT3 inh = reduces IL-6 driven STAT3 reporter signal. U3A cells, IL-6 STAT3-luciferase reporter, luminescence; host cell line lacks STAT1. inhibition, % at 5.5 µM. 190,000 tested, 0.89% active;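 active means inhibition above the mean inhibition across all screened compounds plus 3 SD, cut at about 44% in these data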;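 further: 0% = DMSO only wells and 100% = 100 µM nifuroxazide control wells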
KCC2 mod = modulators of human KCC2 chloride dependent transport; B-score of Tl+ flux slope (higher = more flux/activation; lower = inhibition) at 10 µM; 190,000 tested, 2.2% active; Q9H2X9; AID 1456; KCC2 cells, thallium flux FluoZin-2 fluorescence;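 active means thallium flux slope and its plate-corrected score both differing from the plate sample mean at a set confidence after two filtering rounds, in either direction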;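 further: slope of fluorescence scaled to starting intensity during 10 to 20 s after thallium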
HSV augment = increases HSV replication in cells; 220,000 tested, 0.005% active; AID 1956; maximum fold increase; HSV replication augmentation in cells, fold increase; in the data active means maximum fold increase above about 1.5; inconclusive means no clear call, values can overlap the other calls; tested in PC3 cells
KCC2 sec1 = KCC2 (human) modulation, secondary assay; shares compounds with KCC2 mod; HEK293-KCC2, thallium flux, FluoZin2 fluorescence; active compounds read high; normalised thallium flux (F/F0 slope) at 10 µM; 3,700 tested, 15% active; AID 1713;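 active means thallium flux slope above the same plate's solvent-only control mean plus 3 SD; inconclusive means the two replicate wells disagree; inactive means no significant difference from solvent-only control wells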
KCC2 bumet counter = thallium flux persisting under bumetanide in KCC2 cells, counter-screen secondary assay | shares compounds with KCC2 mod | HEK293-KCC2 + bumetanide/ouabain, thallium flux FluoZin2; active compounds read high | normalized thallium flux at 10 µM | 3,700 tested, 49% active;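 active means thallium entry rate above the same plate's blocked-transporter control wells by more than 3 SD; inconclusive means the two repeat wells disagree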;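 further: raw slope of fluorescence over initial fluorescence between 10 and 20 s after thallium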
KCC2 secondary2 = KCC2 (human) modulation, second secondary assay; shares compounds with KCC2 mod; HEK293-KCC2, thallium flux FluoZin2 fluorescence; actives lie on both sides; F/F0 rise rate, 10–20 s post-thallium; normalized thallium flux at 10 µM; 3,700 tested, 23% active; AID 1715;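 active means thallium flux slope more than 3 SD above or below the plate's solvent-only control mean, mostly below; inconclusive means the two repeat wells disagreed; inactive means no significant shift from solvent-only controls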;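 further: raw slope with 0.1% DMSO as baseline and bumetanide as block control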
HEK293 Tl flux = parental HEK flux effect, counter-screen; shares compounds with KCC2 mod; HEK293 parental cells, thallium flux FluoZin2, ouabain; baseline-ratio fluorescence slope, 10–20 s after thallium; thallium flux rate (normalised fluorescence) at 10 µM; 3,700 tested, 46% active; AID 1716;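 active means thallium flux rate significantly above the same plate's solvent-only control wells, beyond their mean plus 3 SD; inconclusive means the two replicate wells gave conflicting results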
KCC2 ouabain = modulates human KCC2 on retest with ouabain; raw Tl+ flux slope (below DMSO = inhibition, above = activation) at 10 µM; 3,700 tested, 48% active; shares compounds with KCC2 mod; HEK293-KCC2, thallium flux FluoZin2 fluorescence; bidirectional: low = inhibitor, high = activator;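 active means thallium flux slope beyond 3 SD from same-plate DMSO control mean in most replicates, usually higher, sometimes lower; inconclusive means repeat tests gave conflicting results; inactive means no significant difference from controls in most replicates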;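 further: slope of initial-normalized fluorescence between seconds 10 and 20 after thallium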
HEK counter2 = acts in parental HEK cells, second KCC2 counter-screen; shares compounds with KCC2 mod; HEK293 parental, thallium flux FluoZin-2 fluorescence slope; thallium flux slope at 10 µM; 3,700 tested, 33% active; AID 1718;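 active means thallium flux slope above the same plate's solvent-control mean plus 3 SD in both duplicate wells; inconclusive means duplicate wells that disagreed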;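 further: run without ouabain in cells lacking the KCC2 cotransporter; slope of fluorescence scaled to its starting value between 10 and 20 s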
Numbers without * were called inactive.

What do the screens show for `COc1ccc(N(C(=O)COc2ccc(C)cc2)S(=O)(=O)c2ccc(C)cc2)cc1`?
STAT1 blocker: -7; STAT3 act: 100; STAT1 act: 107; STAT3 inh: -2; KCC2 mod: -0.016; HSV augment: inactive

What do the screens show for `Cc1cc(F)ccc1NC(=O)C1CCCO1` (centres undefined)?
STAT1 blocker: -11; STAT3 act: 105; STAT1 act: 109; STAT3 inh: 2; KCC2 mod: 1.1; HSV augment: inactive

What do the screens show for `O=C(Oc1cc(-c2ccccc2)no1)c1ccc(Cl)cc1`?
STAT1 blocker: -4; STAT3 act: 100; STAT1 act: 104; STAT3 inh: 6; KCC2 mod: -5.5*; HSV augment: inactive; KCC2 sec1: 0.0083; KCC2 bumet counter: 0.0064; KCC2 secondary2: 0.033; HEK293 Tl flux: 0.0072; KCC2 ouabain: 0.021; HEK counter2: 0.0096

What do the screens show for `Cc1cccc(CSC(Nc2ccc(F)cc2)=C(C#N)C#N)c1`?
STAT1 blocker: 24; STAT3 act: 82; STAT1 act: 79; STAT3 inh: 21; KCC2 mod: -5*; HSV augment: inactive; KCC2 sec1: 0.0073; KCC2 bumet counter: 0.0064; KCC2 secondary2: 0.029; HEK293 Tl flux: 0.0057*; KCC2 ouabain: 0.059*; HEK counter2: 0.01

Results for O=C(Nc1cccnc1)c1ccc(COc2cc(Cl)ccc2Cl)o1 ?
STAT1 blocker: 8; STAT3 act: 125; STAT1 act: 93; STAT3 inh: -24; KCC2 mod: -5.2*; HSV augment: inactive; KCC2 sec1: 0.0063; KCC2 bumet counter: 0.0051; KCC2 secondary2: inconclusive; HEK293 Tl flux: 0.0081; KCC2 ouabain: 0.016*; HEK counter2: 0.0099

What do the screens show for `CCOC(=O)C1CCCN(C(=O)c2cc(-c3ccc(C)cc3)nc3ccccc23)C1` (centres undefined)?
STAT1 blocker: -8; STAT3 act: 111; STAT1 act: 106; STAT3 inh: -6; KCC2 mod: -1.7; HSV augment: inactive

Results for COC(=O)c1c(NC(=S)Nc2ccccc2Cl)sc(C)c1C ?
STAT1 blocker: 2; STAT3 act: 94; STAT1 act: 98; STAT3 inh: 18; KCC2 mod: 6.3*; HSV augment: inactive; KCC2 sec1: 0.013*; KCC2 bumet counter: 0.022*; KCC2 secondary2: 0.03; HEK293 Tl flux: 0.014*; KCC2 ouabain: inconclusive; HEK counter2: 0.012*

How did CCN(Cc1ccccc1)c1ccc(/C=N/NS(=O)(=O)c2ccc(C)c([N+](=O)[O-])c2)cc1 do in these assays?
STAT1 blocker: -1; STAT3 act: 103; STAT1 act: 101; STAT3 inh: 0; KCC2 mod: -0.52; HSV augment: inactive

How did O=C(CSc1nc2ccccc2o1)Nc1nccs1 do in these assays?
STAT1 blocker: -1; STAT3 act: 94; STAT1 act: 100; STAT3 inh: 12; KCC2 mod: -0.88; HSV augment: inactive

Results for COc1ccccc1Oc1ncnc2c1cnn2-c1ccccc1 ?
STAT1 blocker: -27; STAT3 act: 92; STAT1 act: 124; STAT3 inh: 16; KCC2 mod: -5*; HSV augment: inactive; KCC2 sec1: inconclusive; KCC2 bumet counter: 0.0056; KCC2 secondary2: 0.033; HEK293 Tl flux: 0.0036; KCC2 ouabain: 0.015*; HEK counter2: 0.011

What do the screens show for `CCOC(=O)C1=NN(C(=O)c2ccc(OC)cc2)C(O)(c2ccc(Cl)cc2)C1` (centres undefined)?
STAT1 blocker: -8; STAT3 act: 101; STAT1 act: 108; STAT3 inh: -3; KCC2 mod: 66*; HSV augment: inactive; KCC2 sec1: inconclusive; KCC2 bumet counter: 0.093*; KCC2 secondary2: 0.077*; HEK293 Tl flux: 0.095*; KCC2 ouabain: 0.087*; HEK counter2: 0.064*

Results for COc1ccc(C(=O)Nc2ccc(N3CCCC3)cc2)cc1 ?
STAT1 blocker: -1; STAT3 act: 89; STAT1 act: 101; STAT3 inh: 18; KCC2 mod: 0.51; HSV augment: inactive

How did COC(=O)c1ccccc1NC(=O)Nc1ccc(Br)cn1 do in these assays?
STAT1 blocker: -8; STAT3 act: 92; STAT1 act: 108; STAT3 inh: 12; KCC2 mod: -0.19; HSV augment: inactive

What do the screens show for `CCn1cc(Br)c(C(=O)NC(=S)Nc2ccc(C(=O)OC)cc2)n1`?
STAT1 blocker: 0; STAT3 act: 101; STAT1 act: 100; STAT3 inh: 3; KCC2 mod: 6.2*; HSV augment: inactive; KCC2 sec1: 0.011; KCC2 bumet counter: 0.018*; KCC2 secondary2: 0.034; HEK293 Tl flux: 0.013*; KCC2 ouabain: 0.026; HEK counter2: 0.012*

What do the screens show for `CCC(=O)Nc1ccc(NC(=O)C23CC4CC(CC(C4)C2)C3)cn1`?
STAT1 blocker: -3; STAT3 act: 104; STAT1 act: 103; STAT3 inh: -3; KCC2 mod: -0.6; HSV augment: inactive

How did O=C(Nc1ccc(NC(=O)c2ccco2)nc1)c1ccccn1 do in these assays?
STAT1 blocker: -28; STAT3 act: 78; STAT1 act: 128; STAT3 inh: 30; KCC2 mod: -0.26; HSV augment: inactive

What do the screens show for `CCOc1ccccc1NC(=O)c1ccoc1C`?
STAT1 blocker: 2; STAT3 act: 91; STAT1 act: 98; STAT3 inh: 12; KCC2 mod: 0.84; HSV augment: inactive
